Data: ChEMBL document CHEMBL3784973, “A Parallel Synthesis Approach to the Identification of Novel Diheteroarylamide-Based Compounds Blocking HIV Replication: Potential Inhibitors of HIV-1 Pre-mRNA Alternative Splicing” (J Med Chem, 2016)
Active and inactive are the calls of the source. The rule behind the calls is not given here.

Tests used:
[1] = test system: Human immunodeficiency virus 1; experiment: Antiviral activity against HIV1 NL4-3 infected in GFP-positive human CEM cells expressing CD4+,CXCR4 and CCR5 at 2 uM after 3 days by flow cytometric analysis; type: functional, organism-based; settings: CCRF-CEM
How it was run: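 Library screen of HIV-1 spread in CEM-GXR cells cocultured with 1% HIV-1NL4-3-infected (GFP+) cells. Cells were grown in RPMI-1640 with 10% FCS and penicillin-streptomycin, and selected with G418 and hygromycin B during propagation. Compound at final 2 μM in DMSO was added right after inoculation. Infection was read by flow cytometry of GFP.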

[2] = Cytotoxicity against GFP-positive human CEM cells expressing CD4+,CXCR4 and CCR5 assessed as cell viability at 16 uM after 24 hrs by Guava viacount assay; type: cell-based, CCRF-CEM; settings: read-out: Activity
How it was run: (§1)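 Uninfected CEM-GXR cells were incubated 24 h with serial dilutions from 62.5 nM to 16 μM final. Viability was read by Guava ViaCount (dye permeability staining with forward scatter gating) as % viable cells. Three independent experiments.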

[3] = Cytotoxicity against GFP-positive human CEM cells expressing CD4+,CXCR4 and CCR5 assessed as cell viability at 8 uM after 24 hrs by Guava viacount assay; type: cell-based, CCRF-CEM; settings: read-out: Activity; how it was run: as §1
[4] = Cytotoxicity against GFP-positive human CEM cells expressing CD4+,CXCR4 and CCR5 assessed as cell viability at 4 uM after 24 hrs by Guava viacount assay; type: cell-based, CCRF-CEM; settings: read-out: Activity; how it was run: as §1
[5] = Cytotoxicity against GFP-positive human CEM cells expressing CD4+,CXCR4 and CCR5 assessed as cell viability at 1 uM after 24 hrs by Guava viacount assay; type: cell-based, CCRF-CEM; settings: read-out: Activity; how it was run: as §1
[6] = test system: Human immunodeficiency virus 1; experiment: Antiviral activity against HIV1 3B infected in GFP-positive human CEM cells expressing CD4+,CXCR4 and CCR5 assessed as number of infected cells at 1 uM after 3 days; type: functional, CCRF-CEM
How it was run: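 CEM-GXR cells (CD4+ T-cell line, Tat-driven LTR-GFP reporter) infected by coculture with 1% HIV-1IIIB-infected cells. Serial dilutions 62.5 nM–16 μM added at inoculation. GFP-positive (infected) cells counted 3 days post-infection. Three independent experiments.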

[7] = test system: Human immunodeficiency virus 1; experiment: Antiviral activity against subtype A R5 tropic HIV1 97USSN54 infected in GFP-positive human CEM cells expressing CD4+,CXCR4 and CCR5 after 3 days; type: functional, organism-based; settings: Human immunodeficiency virus 1, 97USSN54, CCRF-CEM, 72 h
How it was run: (§2)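 Infected CEM-GXR GFP-reporter cells were exposed to increasing compound concentrations. GFP-positive cells were measured by flow cytometry 3 days after infection. EC50 came from nonlinear regression of the inhibition curves. Mean of three independent determinations.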

[8] = test system: Human immunodeficiency virus 1; experiment: Antiviral activity against subtype B X4 tropic HIV1 3B infected in GFP-positive human CEM cells expressing CD4+,CXCR4 and CCR5 after 3 days; type: functional, organism-based; settings: Human immunodeficiency virus 1, 3B, CCRF-CEM, 72 h; how it was run: as §2
[9] = Cytotoxicity against GFP-positive human CEM cells expressing CD4+,CXCR4 and CCR5 assessed as cell viability at 100 uM after 24 hrs by Guava viacount assay (reference value: 98%); type: cell-based, CCRF-CEM; settings: read-out: Activity
How it was run: (§3)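 For viability, CEM-GXR cells were incubated 24 h with compound at 0.5–100 μM. Guava ViaCount flow assay used DNA-binding dye permeability plus forward scatter to exclude nuclei and debris. Values are % viable cells (±SEM, three independent experiments), and CC50 is the concentration killing 50% of host cells.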

[10] = test system: Human immunodeficiency virus 1; experiment: Antiviral activity against […]-resistance HIV1 E00443 harboring reverse transcriptase D67N/K70R/Y115F/Q151M/M184V/K219Q mutant infected in GFP-positive human CEM cells expressing CD4+,CXCR4 and CCR5 after 3 days; type: functional, organism-based; settings: Human immunodeficiency virus 1, E00443, CCRF-CEM, 72 h
[11] = test system: Human immunodeficiency virus 1; experiment: Antiviral activity against PI-resistant HIV1 isolate 2948 harboring protease G48V/L90M mutant infected in GFP-positive human CEM cells expressing CD4+,CXCR4 and CCR5 after 3 days; type: functional, organism-based; settings: Human immunodeficiency virus 1, isolate 2948, CCRF-CEM, 72 h
[12] = test system: Human immunodeficiency virus 1; experiment: Antiviral activity against INI-resistant HIV1 isolate 11845 harboring integrase G140S/Q148H mutant infected in GFP-positive human CEM cells expressing CD4+,CXCR4 and CCR5 after 3 days; type: functional, organism-based; settings: Human immunodeficiency virus 1, isolate 11845, CCRF-CEM, 72 h
[13] = test system: Human immunodeficiency virus 1; experiment: Antiviral activity against maraviroc-resistant HIV1 BAL R5 harboring envelop V3 A19T/L20F/T22A/E25D/126V mutant infected in GFP-positive human CEM cells expressing CD4+,CXCR4 and CCR5 after 3 days; type: functional, organism-based; settings: ccrf-cem
[14] = Cytotoxicity against GFP-positive human CEM cells expressing CD4+,CXCR4 and CCR5 assessed as cell viability at after 24 hrs by Guava viacount assay; type: cell-based, CCRF-CEM; how it was run: as §3
[15] = Therapeutic index, ratio of CC50 for GFP-positive human CEM cells expressing CD4+,CXCR4 and CCR5 to EC50 for HIV1 3B infected in GFP-positive human CEM cells expressing CD4+,CXCR4 and CCR5; type: cell-based, CCRF-CEM; settings: read-out: TI
How it was run: (§4)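 Reporter CEM-GXR T cells (Tat-driven LTR-GFP cassette; RPMI-1640, 10% FCS, penicillin-streptomycin) were infected by coculture with 1% HIV-infected GFP-positive cells. Compound in DMSO was added after inoculation. Infected cells were counted by flow cytometry for GFP at day 3, and EC50 was taken from nonlinear regression. CC50 came from Guava ViaCount viability after 24 h at 0.5–100 μM. Index = CC50/EC50.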

[16] = Therapeutic index, ratio of CC50 for GFP-positive human CEM cells expressing CD4+,CXCR4 and CCR5 to EC50 for HIV1 97USSN54 infected in GFP-positive human CEM cells expressing CD4+,CXCR4 and CCR5; type: cell-based, CCRF-CEM; settings: read-out: TI; how it was run: as §4
[17] = Therapeutic index, ratio of CC50 for GFP-positive human CEM cells expressing CD4+,CXCR4 and CCR5 to EC50 for […] HIV1 E00443 reverse transcriptase D67N/K70R/Y115F/Q151M/M184V/K219Q mutant infected in GFP-positive human CEM cells expressing CD4+,CXCR4 and CCR5; type: cell-based; settings: ccrf-cem, read-out: TI
[18] = Therapeutic index, ratio of CC50 for GFP-positive human CEM cells expressing CD4+,CXCR4 and CCR5 to EC50 for HIV1 isolate 2948 harboring protease G48V/L90M mutant infected in GFP-positive human CEM cells expressing CD4+,CXCR4 and CCR5; type: cell-based; settings: ccrf-cem, read-out: TI
[19] = Therapeutic index, ratio of CC50 for GFP-positive human CEM cells expressing CD4+,CXCR4 and CCR5 to EC50 for INI-resistant HIV1 isolate 11845 harboring integrase G140S/Q148H mutant infected in GFP-positive human CEM cells expressing CD4+,CXCR4 and CCR5; type: cell-based; settings: ccrf-cem, read-out: TI
[20] = Therapeutic index, ratio of CC50 for GFP-positive human CEM cells expressing CD4+,CXCR4 and CCR5 to EC50 for maraviroc-resistant HIV1 BAL R5 harboring envelop V3 A19T/L20F/T22A/E25D/126V mutant infected in GFP-positive human CEM cells expressing CD4+,CXCR4 and CCR5; type: cell-based; settings: ccrf-cem, read-out: TI

Row | SMILES | antiviral activity call (active/inactive) [1] | viability at 24 h, 16 µM [2] | viability at 24 h, 8 µM [3] | viability at 24 h, 4 µM [4] | viability at 24 h, 1 µM [5] | Activity [6] | EC50 [8] | further results
1 | COc1cc(C(=O)Nc2nsc3ccc([N+](=O)[O-])cc23)ccn1 | Active |  |  |  |  |  |  | 
2 | Cc1c2ccnc(Cl)c2cc2c3cn(C)ccc-3nc12 |  | 11.9% | 19.9% | 33.2% | 85.5% | 17.7% |  | 
3 | Cn1ccc(=O)c(C(=O)Nc2nsc3ccc([N+](=O)[O-])cc23)c1 | Active | 78.7% | 80.9% | 81.5% | 89.6% | 18.4% | 600 nM | EC50 [7]: 900 nM; viability at 24 h, 100 µM [9]: 68.8%; EC50 [10]: 1300 nM; EC50 [11]: 1400 nM; EC50 [12]: 1500 nM; EC50 [13]: 900 nM; CC50 at 24 h [14]: > 100000 nM; selectivity ratio [15]: > 166; selectivity ratio [16]: > 111; selectivity ratio [17]: > 77; selectivity ratio [18]: > 71; selectivity ratio [19]: > 66; selectivity ratio [20]: > 111
4 | COCCOc1ccncc1C(=O)Nc1nsc2ccc([N+](=O)[O-])cc12 | Active |  |  |  |  |  |  | 
5 | Nc1nc(=O)n([C@@H]2CS[C@H](CO)O2)cc1F [EMTRICITABINE] |  |  |  |  |  |  | 40 nM | 
6 | COCCOc1cc(=O)n(C)cc1C(=O)Nc1nsc2ccc([N+](=O)[O-])cc12 | Active |  |  |  |  |  |  | 
